Data taken from article PMC6639057 (Investigational new drugs, 2018).
Where “and” joins values, the source holds several entries; their conditions need not be identical. Equal values may be shown once. Entries after “also recorded” stand apart in the source; their conditions may differ. Marks after values point to notes of the source that are not given here.

Key:
[1] = test system: xenografts of diverse tumor types that were resistant to either docetaxel or paclitaxel; details: mouse models; cited from earlier work
[2] = test system: castration-resistant and taxane- or cisplatin/etoposide-resistant prostate cancer; assay: Tumor response, dose-expansion CRPC cohort; format: in vivo, human
[3] = test system: advanced solid tumors; assay: Tumor response, dose-escalation cohorts; format: in vivo, human; details: for Best overall response: Complete response / Best overall response: Partial response / Best overall response: Progressive disease / Best overall response: Stable disease / Best overall response: Unable to evaluate: Central read, RECIST 1.1
In short: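 Adults with refractory advanced solid tumours took the drug orally once each morning on days 1–4 of 14-day cycles, fasting from 2 h predose (water only) until 1 h postdose. Doses were 1–30 mg (and 25 mg) without G-CSF, or 30–50 mg with subcutaneous G-CSF (300 or 480 µg daily). Scans were read centrally by RECIST 1.1 and locally by RECIST 1.0, with GCIG criteria for ovarian tumours.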

[4] = test system: patients with advanced solid tumors; assay: Dose-limiting toxicities and maximum tolerated dose, dose-escalation phase; format: in vivo
[5] = test system: taxane- and platinum-resistant ovarian cancer; assay: Tumor response, dose-expansion ovarian cancer cohort; format: in vivo, human
[6] = test system: taxane-resistant triple-negative breast cancer; assay: Tumor response, dose-expansion TNBC cohort; format: in vivo, human
[7] = Central read, RECIST 1.1, expansion 40 mg + G-CSF, CRPC (n = 12)
[8] = Local read, RECIST 1.0, expansion 40 mg + G-CSF, CRPC (n = 12)
[9] = escalation 30 mg + G-CSF (n = 6)
[10] = escalation 35 mg + G-CSF (n = 3)
[11] = escalation 40 mg + G-CSF (n = 11)
[12] = escalation 50 mg + G-CSF (n = 4)
[13] = escalation 1, 2, 4, 8 mg (n = 4)
[14] = Central read, RECIST 1.1, expansion 40 mg + G-CSF, OC (n = 29)
[15] = GCIG criteria (RECIST 1.1 and CA 125), expansion 40 mg + G-CSF, OC (n = 29)
[16] = Local read, RECIST 1.0, expansion 40 mg + G-CSF, OC (n = 29)
[17] = Central read, RECIST 1.1, expansion 40 mg + G-CSF, TNBC (n = 14)
[18] = Local read, RECIST 1.0, expansion 40 mg + G-CSF, TNBC (n = 14)

Structure (SMILES): Cc1csc(-c2nnc(Nc3ccc(Oc4ncccc4-c4ccnc(N)n4)cc3)c3ccccc23)c1 [AMG 900]
- Growth of xenografts [1]: inhibited growth
- Progression-free survival, median (80% CI) ([2]; Central read, RECIST 1.1, Kaplan-Meier, expansion 40 mg + G-CSF, CRPC (n = 12)): 32.4 (15.7–39.6) weeks
- Best overall response: Complete response [2, 7]: 0 Patients (%)
- Best overall response: Not evaluable (postbaseline scan not readable) [2, 7]: 2 (17) Patients (%)
- Best overall response: Partial response [2, 7]: 0 Patients (%)
- Best overall response: Progressive disease [2, 7]: 1 (8) Patients (%)
- Best overall response: Stable disease [2, 7]: 9 (75) Patients (%)
- Best overall response: Complete response [2, 8]: 0 Patients (%)
- Best overall response: Not evaluable (postbaseline scan not readable) [2, 8]: 1 (8) Patients (%)
- Best overall response: Partial response [2, 8]: 0 Patients (%)
- Best overall response: Progressive disease [2, 8]: 3 (25) Patients (%)
- Best overall response: Stable disease [2, 8]: 8 (67) Patients (%)
- Objective responses ([2]; RECIST 1.1, CRPC): No objective responses
- Duration of stable disease, one patient with medullary thyroid cancer ([3]; 24 mg): > 3.5 years
- Tumor response, one patient with clear-cell endometrial cancer ([3]; 30 mg + G-CSF): partial response per RECIST 1.0 (local read) that was not confirmed per RECIST 1.1 (central read)
- Tumor response, one patient with ovarian cancer ([3]; 30 mg, RECIST 1.1 and GCIG criteria (central read)): partial response
- Best overall response: Complete response ([3]; escalation 16 mg (n = 3)): 0 Patients (%)
- Best overall response: Partial response ([3]; escalation 16 mg (n = 3)): 0 Patients (%)
- Best overall response: Progressive disease ([3]; escalation 16 mg (n = 3)): 0 Patients (%)
- Best overall response: Stable disease ([3]; escalation 16 mg (n = 3)): 2 (67) Patients (%)
- Best overall response: Unable to evaluate ([3]; escalation 16 mg (n = 3)): 1 (33) Patients (%)
- Best overall response: Complete response ([3]; escalation 24 mg (n = 6)): 0 Patients (%)
- Best overall response: Partial response ([3]; escalation 24 mg (n = 6)): 0 Patients (%)
- Best overall response: Progressive disease ([3]; escalation 24 mg (n = 6)): 1 (17) Patients (%)
- Best overall response: Stable disease ([3]; escalation 24 mg (n = 6)): 5 (83) Patients (%)
- Best overall response: Unable to evaluate ([3]; escalation 24 mg (n = 6)): 0 Patients (%)
- Best overall response: Complete response ([3]; escalation 25 mg (n = 7)): 0 Patients (%)
- Best overall response: Partial response ([3]; escalation 25 mg (n = 7)): 0 Patients (%)
- Best overall response: Progressive disease ([3]; escalation 25 mg (n = 7)): 1 (14) Patients (%)
- Best overall response: Stable disease ([3]; escalation 25 mg (n = 7)): 4 (57) Patients (%)
- Best overall response: Unable to evaluate ([3]; escalation 25 mg (n = 7)): 2 (29) Patients (%)
- Best overall response: Complete response ([3]; escalation 30 mg (n = 6)): 0 Patients (%)
- Best overall response: Progressive disease ([3]; escalation 30 mg (n = 6)): 1 (17) Patients (%)
- Best overall response: Stable disease ([3]; escalation 30 mg (n = 6)): 3 (50) Patients (%)
- Best overall response: Unable to evaluate ([3]; escalation 30 mg (n = 6)): 1 (17) Patients (%)
- Best overall response: Partial response ([3]; escalation 30 mg (n = 6), patient also had a response by GCIG CA 125 criteria): 1 (17)^b Patients (%)
- Best overall response: Complete response [3, 9]: 0 Patients (%)
- Best overall response: Partial response [3, 9]: 0 Patients (%)
- Best overall response: Progressive disease [3, 9]: 3 (50) Patients (%)
- Best overall response: Stable disease [3, 9]: 3 (50) Patients (%)
- Best overall response: Unable to evaluate [3, 9]: 0 Patients (%)
- Best overall response: Complete response [3, 10]: 0 Patients (%)
- Best overall response: Partial response [3, 10]: 0 Patients (%)
- Best overall response: Progressive disease [3, 10]: 2 (67) Patients (%)
- Best overall response: Stable disease [3, 10]: 1 (33) Patients (%)
- Best overall response: Unable to evaluate [3, 10]: 0 Patients (%)
- Best overall response: Complete response [3, 11]: 0 Patients (%)
- Best overall response: Partial response [3, 11]: 0 Patients (%)
- Best overall response: Progressive disease [3, 11]: 2 (18) Patients (%)
- Best overall response: Stable disease [3, 11]: 7 (64) Patients (%)
- Best overall response: Unable to evaluate [3, 11]: 2 (18) Patients (%)
- Best overall response: Complete response [3, 12]: 0 Patients (%)
- Best overall response: Partial response [3, 12]: 0 Patients (%)
- Best overall response: Progressive disease [3, 12]: 0 Patients (%)
- Best overall response: Stable disease [3, 12]: 2 (50) Patients (%)
- Best overall response: Unable to evaluate [3, 12]: 2 (50) Patients (%)
- Best overall response: Complete response [3, 13]: 0 Patients (%)
- Best overall response: Partial response [3, 13]: 0 Patients (%)
- Best overall response: Progressive disease [3, 13]: 2 (50) Patients (%)
- Best overall response: Stable disease [3, 13]: 2 (50) Patients (%)
- Best overall response: Unable to evaluate [3, 13]: 0 Patients (%)
- Progressive disease ([3]; dose-escalation phase (12 patients of 50)): 24%
- Stable disease (best response) ([3]; dose-escalation phase, RECIST 1.1 (29 patients of 50)): 58%
- DLTs overall ([4]; in vivo): nine DLTs were reported in eight patients
- Maximum tolerated dose (MTD) and recommended phase 2 dose ([4]; with G-CSF, daily, 4 days on, 10 days off): 40 mg
- Maximum tolerated dose (MTD) ([4]; with G-CSF, oral, 4 days on/10 days off): 40 mg/day
- Maximum tolerated dose (MTD) ([4]; without G-CSF, daily, 4 days on, 10 days off): 25 mg
- Maximum tolerated dose (MTD) ([4]; without G-CSF, oral, 4 days on/10 days off): 25 mg/day
- Progression-free survival, median (80% CI) ([5]; Central read, RECIST 1.1, Kaplan-Meier, expansion 40 mg + G-CSF, OC (n = 29)): 31.7 (23.7–47.6) weeks
- Best overall response: Complete response [5, 14]: 0 Patients (%)
- Best overall response: Not evaluable (postbaseline scan not readable) [5, 14]: 2 (7) Patients (%)
- Best overall response: Partial response [5, 14]: 3 (10) Patients (%)
- Best overall response: Progressive disease [5, 14]: 3 (10) Patients (%)
- Best overall response: Stable disease [5, 14]: 21 (72) Patients (%)
- Best overall response: Complete response [5, 15]: 0 Patients (%)
- Best overall response: Not evaluable (postbaseline scan not readable) [5, 15]: 3 (10) Patients (%)
- Best overall response: Partial response [5, 15]: 7 (24) Patients (%)
- Best overall response: Progressive disease [5, 15]: 3 (10) Patients (%)
- Best overall response: Stable disease [5, 15]: 16 (55) Patients (%)
- Partial response ([5]; GCIG criteria (RECIST 1.1 and CA 125), expansion ovarian cancer (7 of 29)): 24.1%
- Objective response rate (ORR) ([5]; GCIG criteria (central read), expansion ovarian cancer, 95% CI 10.3%–43.5%): 24.1%
- Progressive disease ([5]; GCIG criteria, expansion ovarian cancer (3 of 29)): 10.3%
- Stable disease ([5]; GCIG criteria, expansion ovarian cancer (16 of 29)): 55.2%
- Median (80% CI) PFS ([5]; Kaplan-Meier, ovarian cancer patients from dose-escalation (n = 4) and dose-expansion (n = 29)): 34.1 (31.1–not estimable) weeks
- Best overall response: Complete response [5, 16]: 0 Patients (%)
- Best overall response: Not evaluable (postbaseline scan not readable) [5, 16]: 2 (7) Patients (%)
- Best overall response: Partial response [5, 16]: 3 (10) Patients (%)
- Best overall response: Progressive disease [5, 16]: 4 (14) Patients (%)
- Best overall response: Stable disease [5, 16]: 20 (69) Patients (%)
- Progressive disease ([5]; RECIST 1.1, expansion ovarian cancer (3 of 29)): 10.3%
- Stable disease as best response ([5]; RECIST 1.1, expansion ovarian cancer (21 of 29)): 72.4%
- Median duration of response ([5]; RECIST 1.1, expansion ovarian cancer, 95% CI: 16.1–34.1): 24.1 weeks
- Objective response rate (ORR) ([5]; RECIST 1.1 central read, expansion ovarian cancer, 95% CI 2.0%–28.0%): 10.3%
- Partial response ([5]; RECIST 1.1 central, expansion ovarian cancer (3 of 29)): 10.3%
- Duration of partial response, individual patients ([5]; by GCIG criteria, same three ovarian cancer patients): 16.1 weeks and 65.6 weeks and 74.9 weeks
- Duration of partial response, individual patients ([5]; by RECIST 1.1, three ovarian cancer patients): 34.1 weeks and 24.1 weeks and 16.1 weeks
- Tumor response, one patient with TNBC ([6]; 40 mg + G-CSF, RECIST 1.0 (local read)): partial response per RECIST 1.0 (local read) that was not confirmed per RECIST 1.1 (central read)
- Progression-free survival, median (80% CI) ([6]; Central read, RECIST 1.1, Kaplan-Meier, expansion 40 mg + G-CSF, TNBC (n = 14)): 7.6 (4.1–23.6) weeks
- Best overall response: Complete response [6, 17]: 0 Patients (%)
- Best overall response: Not evaluable (postbaseline scan not readable) [6, 17]: 3 (21) Patients (%)
- Best overall response: Partial response [6, 17]: 0 Patients (%)
- Best overall response: Progressive disease [6, 17]: 4 (29) Patients (%)
- Best overall response: Stable disease [6, 17]: 7 (50) Patients (%)
- Best overall response: Complete response [6, 18]: 0 Patients (%)
- Best overall response: Not evaluable (postbaseline scan not readable) [6, 18]: 3 (21) Patients (%)
- Best overall response: Partial response [6, 18]: 1 (7) Patients (%)
- Best overall response: Progressive disease [6, 18]: 5 (36) Patients (%)
- Best overall response: Stable disease [6, 18]: 5 (36) Patients (%)
- Objective responses ([6]; RECIST 1.1 (central read), TNBC): No objective responses; also recorded: No patients with TNBC had an objective response
- Died or had progressive disease ([6]; RECIST 1.1 (central read), TNBC (7 of 14)): 50.0%
- Stable disease as best overall tumor response ([6]; RECIST 1.1, TNBC (7 of 14)): 50.0%
